Bioassay records (PubChem BioAssay)
A selection follows.
Apaf-1 act = activators of human Apaf-1 apoptosome, primary screen, biochemical, DEVD-Rh110 fluorescence, uHTS | hit rate 0.31% among 330,000 | Apaf-1 apoptosome caspase-3 activation; stronger effect = lower value | activity change, negative = activation, % at 20 µM | Apoptotic protease-activating factor 1 (Homo sapiens), O14727 | AID 489031, 2010;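 active = activity change at or below -40% at 20 µM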
Target sequence (O14727 whole entry, looked up): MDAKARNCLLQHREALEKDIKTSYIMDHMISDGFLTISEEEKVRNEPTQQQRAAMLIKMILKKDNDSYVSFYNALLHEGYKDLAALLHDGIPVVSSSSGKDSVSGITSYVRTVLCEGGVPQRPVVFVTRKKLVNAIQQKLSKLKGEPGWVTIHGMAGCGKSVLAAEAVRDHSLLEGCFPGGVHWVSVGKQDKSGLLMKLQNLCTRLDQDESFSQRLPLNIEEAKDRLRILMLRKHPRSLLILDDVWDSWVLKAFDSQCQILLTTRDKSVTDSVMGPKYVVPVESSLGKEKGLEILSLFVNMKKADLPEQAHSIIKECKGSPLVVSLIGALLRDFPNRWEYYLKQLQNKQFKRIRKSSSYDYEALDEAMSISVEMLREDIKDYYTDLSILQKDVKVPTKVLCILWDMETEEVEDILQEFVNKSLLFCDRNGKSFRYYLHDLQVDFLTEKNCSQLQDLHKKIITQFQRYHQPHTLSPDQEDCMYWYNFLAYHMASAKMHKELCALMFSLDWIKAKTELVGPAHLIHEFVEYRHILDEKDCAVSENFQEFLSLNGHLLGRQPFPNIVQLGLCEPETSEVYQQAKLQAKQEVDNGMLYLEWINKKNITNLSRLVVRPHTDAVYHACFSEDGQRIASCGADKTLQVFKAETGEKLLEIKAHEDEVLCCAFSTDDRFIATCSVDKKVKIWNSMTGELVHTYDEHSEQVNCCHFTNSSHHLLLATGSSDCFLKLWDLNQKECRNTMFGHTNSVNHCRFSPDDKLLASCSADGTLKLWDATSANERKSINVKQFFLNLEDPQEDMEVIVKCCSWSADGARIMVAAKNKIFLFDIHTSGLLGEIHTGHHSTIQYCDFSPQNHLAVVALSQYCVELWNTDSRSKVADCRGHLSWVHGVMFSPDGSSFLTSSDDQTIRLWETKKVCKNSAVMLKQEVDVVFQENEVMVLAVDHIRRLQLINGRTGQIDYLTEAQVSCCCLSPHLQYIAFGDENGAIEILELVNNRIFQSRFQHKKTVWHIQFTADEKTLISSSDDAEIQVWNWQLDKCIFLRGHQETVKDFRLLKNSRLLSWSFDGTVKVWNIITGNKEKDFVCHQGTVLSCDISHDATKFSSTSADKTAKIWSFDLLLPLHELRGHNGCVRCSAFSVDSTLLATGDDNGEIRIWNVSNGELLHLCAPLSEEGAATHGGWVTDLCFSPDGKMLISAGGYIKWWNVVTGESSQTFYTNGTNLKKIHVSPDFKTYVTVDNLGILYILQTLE
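Material: biochemical Apaf-1 apoptosome reconstitution; Medium: 20 mM HEPES buffer, pH 7.5, containing CHAPS and BSA; Reagent: dATP, cytochrome c, and (Z-DEVD)2-Rh110 caspase-3 substrate; Times: 30 min preincubation, 50 min reaction, room temperature; Signal: Rh110 fluorescence, excitation 480 nm, emission 540 nm; Measure: Caspase-3 activity via Apaf-1.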
Rh110 act interf = Rh110 fluorescence interference by putative Apaf-1 activators, confirmation, artefact control for Apaf-1 activator project, biochemical, 20 µM. quenched caspase reaction, Ex480/Em540. shares compounds with Apaf-1 act. fluorescence interference (activity change), % at 20 µM, hits read low. 980 tested, under 10 active;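 active = mean activity change at or below -40% when tested at 20 µM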
Apaf-1 act conf = Apaf-1 activators, single-dose retest, confirmation, biochemical, fluorescence, DEVD-Rh110, 20 µM | activity change, negative = activation, % at 20 µM | reconstituted apoptosome caspase-3 activity; stronger effect = lower value | AID 504617, 2011 | shares compounds with Apaf-1 act | hit rate 5% among 980;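 active = mean activity change at or below -40%, meaning activation of 40% or more, at 20 µM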
Fluor interf act = fluorescence interference of Apaf-1 activator hits, dose response, artefact control for Apaf-1 activator project. 55 tested, under 10 active. AID 588592, 2011. fluorescence interference counterscreen, Apaf-1 activator assay. shares compounds with Apaf-1 act. EC50, µM; call rule not given here
Numbers stand for hits; – = inactive; · = no result shown.

SMILES	Apaf-1 act	Rh110 act interf	Apaf-1 act conf	others
Cc1ccc2c(c1)C(=O)C(=O)N2Cc1ccc(Cl)cc1	–	·	·
CCN(CC)CCN(C(=O)c1ccc2c(c1)CCCC2)c1nc2ccc(C)cc2s1	–	·	·
Cc1ccc(S(=O)(=O)CCC(=O)NCc2ccccc2)cc1	-64	–	–
C/C(=N\NC(=O)CNc1cccc2ccccc12)c1ccccc1	–	·	·
O=C(NCc1ccccn1)c1ccc2c(=O)n3nc(Nc4ccccc4)sc3nc2c1	-43	–	–
CC1OC(Nc2cccc3ccccc23)C(O)C(O)C1O (stereo not drawn)	–	·	·
Cc1cccc(NC(=S)NCc2ccc3c(c2)cc(C)n3C)c1C	–	·	·
CN1C(=O)c2cccc3c(S(=O)(=O)NCc4ccco4)ccc1c23	–	·	·
COc1cccc2c1[C@@H]1CN(CCCCn3c(=O)[nH]c4c(sc5ncc(-c6ccccc6)nc54)c3=O)C[C@@H]1CO2	–	·	·
O=C(Cc1cc(=O)[nH][nH]1)N/N=C/C(Cl)=C/c1ccccc1	–	·	·
COc1ccc(NC(=O)N2CCCC2C(=O)Nc2ccccc2)cc1 (stereo not drawn)	-41.5	–	–
COc1ccc(/C=C/C(=O)OCC(=O)N2CCCC2)c(OC)c1	-40	–	–
CCCCC[n+]1ccn(C2=C([O-])c3ccccc3C(=O)/C2=N\S(=O)(=O)c2ccc(Br)cc2)c1	–	·	·
CN1CCN(c2cc(N3CCN(C(=O)c4ccco4)CC3)c3c4c(onc24)-c2ccccc2C3=O)CC1	–	·	·
Cc1cc(C)c2nc(N(CCN(C)C)C(=O)c3ccc(S(=O)(=O)N(C)CC4CCCO4)cc3)sc2c1 (stereo not drawn)	–	·	·
NC1=NC[C@H](c2ccccc2)N1CCc1cc(C(F)(F)F)cc(C(F)(F)F)c1	–	·	·
COc1ccc(Nc2ccc(C(=O)O)cc2[N+](=O)[O-])cc1	-64	–	–
C/C(=C\c1ccccc1)C1Nc2cccc3cccc(c23)N1	–	·	·
Cc1cccc(NC(=O)CN(C)S(=O)(=O)c2cccc3cccnc23)c1C	-164.1	–	–
COC(=O)C1=C(C)N(Cc2ccccc2)C(=NCc2cc(OC)c(OC)c(OC)c2)N[C@H]1c1ccc(Br)cc1	–	·	·
O=C(NCCO)c1ccc2nc(-c3ccco3)c(-c3ccco3)nc2c1	–	·	·
CCN(CC)CCOC(=O)c1ccc(N/C=C(/C#N)c2nc(-c3cc4ccccc4oc3=O)cs2)cc1	–	·	·
CC(=O)Nc1ccc(NC(=O)C2CCCN2C(=O)Nc2ccc(F)cc2)cc1 (stereo not drawn)	-208.1	–	–
CC(=O)c1ccc(NC(=S)Nc2cccc3ccccc23)cc1	–	·	·
CCN(CC)c1ccc(N=C2C(=O)Nc3ccccc32)cc1	–	·	·
SMILES	Apaf-1 act	Rh110 act interf	Apaf-1 act conf	others
Oc1cc(NCCN2CCOCC2)cc2cccnc12	–	·	·
CCCCc1cc(=O)oc2cc(OCC(=O)NCCN3CCOCC3)c(Cl)cc12	–	·	·
CN1CCN(CCCNC(=O)c2cc3c(-c4ccc(Cl)cc4)nn(C)c3s2)CC1	–	·	·
O=C(CN1CCN(Cc2ccccc2)CC1)Nc1cccc(S(=O)(=O)N2CCCCCC2)c1	-173.5	–	–
CCOc1cccc(-c2cc(=O)[nH][nH]2)c1	–	·	·
COc1ccc(CC(=O)NNS(=O)(=O)c2ccc([N+](=O)[O-])cc2)cc1OC	-479.1	–	–
C=C(C)C(=O)Nc1cccc(C2=NOC3(C2)C[C@H](C(N)=O)N(C(=O)c2ccccc2C(=O)c2ccccc2)C3)c1 (stereo partly drawn)	-270	–	-125	Fluor interf act=–
C=C(C)C(=O)Nc1cccc(C2=NOC3(C2)C[C@@H](C(N)=O)N(C(=O)/C(C)=C/C)C3)c1 (stereo partly drawn)	-288	–	-120	Fluor interf act=–
COc1ccc(/C=C/C(=O)NC(=S)Nc2ccc(S(N)(=O)=O)cc2)cc1	-80	–	–
CCCCCCSc1ccc(-c2nc3ccc(C)cn3c2NCc2ccccc2)cc1OC	–	·	·
c1ccc(C(c2nnnn2C2CCCCC2)N2CCc3ccccc3C2)nc1 (stereo not drawn)	–	·	·
CCCC[n+]1ccn(C2=C([O-])c3ccccc3C(=O)/C2=N\S(=O)(=O)c2ccccc2)c1	–	·	·
CN(C)CCNC(=O)C(=O)NCC1OCCN1S(=O)(=O)c1cc(F)ccc1F (stereo not drawn)	–	·	·
OC(c1cc(C(F)(F)F)nc2c(C(F)(F)F)cccc12)C1CCCCN1 (stereo not drawn)	–	·	·
O=C(NCCCn1ccnc1)c1cn(Cc2ccc(F)cc2)nn1	-41	–	–
Cc1nnc(SCC(=O)NCc2ccco2)n1Cc1ccccc1	-428.3	–	–
COc1ccc(C(CCN2CCCCC2)c2c(OC)cc(OC)c3c(-c4ccccc4)cc(=O)oc23)cc1 (stereo not drawn)	–	·	·
COc1ccc(C(=O)N(CCc2ccccc2)Cc2ccccc2)cc1S(=O)(=O)N1CCOCC1	–	·	·
CCCC(=O)OCCNc1cc(SCc2ccco2)c2nonc2c1[N+](=O)[O-]	–	·	·
CCc1ccc(S(=O)(=O)/N=C2\C=C(Nc3ccc(O)cc3)C(=O)c3ccccc32)cc1	–	·	·
CC1(C)Cc2cccc(OCC(=O)N3CCN(c4cccc(C(F)(F)F)c4)CC3)c2O1	–	·	·
COc1ccc2cc(C(=O)Nc3ccc(Cl)cc3)sc(=O)c2c1OC	-46	–	–
O=C(CCn1c2c(c3ccccc31)CCCC2)NNC(=O)c1ccc([N+](=O)[O-])cc1	–	·	·
O=C(/C=C/c1ccc(O)c(O)c1)O[C@@H]1C[C@](O)(C(=O)O)C[C@@H](O)[C@H]1O	–	·	·
O=C(c1ccco1)N1CCN(C(c2ccccc2)c2nnnn2Cc2cccs2)CC1 (stereo not drawn)	-106.6	–	–
SMILES	Apaf-1 act	Rh110 act interf	Apaf-1 act conf	others
COC(CNC(=O)c1ccc2c3c(onc13)-c1ccccc1C2=O)OC	–	·	·
CC(OC(=O)c1cc(O)c2ccccc2c1O)C(=O)Nc1ccc(C(N)=O)cc1 (stereo not drawn)	–	·	·
CCCN(CC(=O)Nc1ccccc1OC)C(=O)c1cc(S(=O)(=O)NCc2ccccc2)ccc1C	–	·	·
CN(c1ccccc1)c1cc(Br)nc(Br)c1	-46.6	–	–
CC1=NN(c2ccccc2)C(=O)/C1=C/c1ccc(Cl)cc1	–	·	·
CCOc1cc(N(CC)CC)ccc1/C=C(/C#N)c1nc2ccccc2[nH]1	-46.0	–	–
O=[N+]([O-])c1cc(Br)c(O)c(C=Nc2ccc(N3CCOCC3)cc2)c1	–	·	·
CCOc1ccc2noc3c2c1C(=O)c1ccccc1-3	–	·	·	Fluor interf act=14
COc1ccc(C(CNC(=O)c2cccc(NS(=O)(=O)c3ccc(C)c(F)c3)c2)N(C)C)cc1 (stereo not drawn)	–	·	·
FC(F)(F)c1cc(CCN2CCNC[C@@H]2c2ccccc2)cc(C(F)(F)F)c1	–	·	·
CC(C)Oc1ccc(C2NC(=O)c3ccccc3O2)cc1 (stereo not drawn)	-97.8	–	–
COc1ccc(C(CNC(=O)COc2c(C)cc(C)cc2C)N2CCOCC2)cc1 (stereo not drawn)	–	·	·
